Measurements from ChEMBL document CHEMBL1128227, “Cosalane analogues with enhanced potencies as inhibitors of HIV-1 protease and integrase” (J Med Chem, 1995).

What was measured:
CCRF-CEM [1] = assay: Cytotoxical effect against CEM cell lines was determined by reduction of cellular viability. data represent mean value of at least two separate experiments.; format: functional; details: Homo sapiens
Procedure, shortened: (§1)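 Compounds tested as ammonium salts. Cytotoxicity in CEM-SS, MT-4 or PBL cultures taken from the reduction in cellular viability. Values are means of at least two separate experiments.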

HEL [2] = assay: Anti viral activity against HEL cytotoxicity by minimum cytotoxic concentration that causes a microscopically detectable alteration of normal cell morphology after 2 day of treatment.; format: functional; details: Homo sapiens, 48 h
HEL [3] = assay: Antiviral activity was determined against (Herpes simplex virus -2) by concentration required to reduce virus induced cytopathogenicity by 50%.; format: functional, cell-based; details: Homo sapiens
HEL [4] = assay: Antiviral activity was determined against Herpes simplex virus -1 TK- in HEL cells by measuring concentration required to reduce virus induced cytopathogenicity by 50%.; format: functional, cell-based; details: Homo sapiens
HEL [5] = assay: Antiviral activity was determined against Herpes simplex virus -1 TK-/TK+ in HEL cells by measuring concentration required to reduce virus induced cytopathogenicity by 50%.; format: functional, cell-based; details: Homo sapiens
HEL [6] = assay: Antiviral activity was determined against Herpes simplex virus -1 in HEL cells by measuring concentration required to reduce virus induced cytopathogenicity by 50%.; format: functional, cell-based; details: Homo sapiens
HEL [7] = assay: Antiviral activity was determined against Human cytomegalovirus (strain Davis) in HEL cells by measuring concentration required to reduce virus induced cytopathogenicity by 50%.; format: functional, cell-based
HEL [8] = assay: Antiviral activity was determined against Vaccinia virus in HEL cells by measuring concentration required to reduce virus induced cytopathogenicity by 50%.; format: functional, cell-based; details: Homo sapiens
HEL [9] = assay: Antiviral activity was determined against Vesicular stomatitis virus in HEL cells by measuring concentration required to reduce virus induced cytopathogenicity by 50%.; format: functional, cell-based; details: Homo sapiens
HeLa [10] = assay: Anti viral activity against HeLa cytotoxicity by minimum cytotoxic concentration that causes a microscopically detectable alteration of normal cell morphology after 2 day of treatment.; format: functional; details: Homo sapiens, 48 h
HeLa [11] = assay: Antiviral activity was determined against Respiratory syncytial virus(strain Long) in HeLa cells by measuring concentration required to reduce virus induced cytopathogenicity by 50%.; format: functional, cell-based; details: Homo sapiens
Procedure, shortened: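 RSV cytopathicity in HeLa cells. Compound added immediately after virus infection and left in the culture. Virus-induced cytopathogenicity scored at day 5 post-infection. IC50 in μg/mL.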

[12] = biological target: Human immunodeficiency virus type 1 integrase (Human immunodeficiency virus 1, UniProt Q7ZJM1); assay: Inhibition of HIV -1 Integrase
Procedure, shortened: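 Purified HIV-1 integrase. 3'-processing and strand-transfer (integration) activities were measured with synthetic double-stranded oligonucleotides mimicking viral DNA ends. Compounds tested as ammonium salts. Values are means of at least two experiments.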

MOLT-4 [13] = assay: Gaint cell formation between HIV-1 (HTLV-IIIB) infected HUT-78 cells and uninfected MOLT-4(clone-8)cells; format: functional, cell-based; details: Homo sapiens
Procedure, shortened: (§2)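 Syncytium assay: HUT-78 cells persistently infected with HIV-1 (HTLV-IIIB) or HIV-2 (LAV-2ROD) were co-cultured with uninfected MOLT-4 (clone 8) cells, and giant-cell formation was scored. Compounds tested as ammonium salts. Values are means of at least two experiments.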

MOLT-4 [14] = assay: Gaint cell formation between HIV-2 (LAV-2 rod) infected HUT-78 cells and uninfected MOLT-4(clone-8)cells; format: functional, cell-based; details: Homo sapiens; procedure, shortened: as §2
MT4 [15] = assay: Cytotoxical effect against MT-4 cell lines was determined by reduction of cellular viability. data represent mean value of at least two separate experiments.; format: functional; details: Homo sapiens; procedure, shortened: as §1
MT4 [16] = assay: Viral cytopathicity against HIV -2 (LAV-2 rod)strain determined in MT-4 cells; format: functional, cell-based; details: Homo sapiens
MT4 [17] = assay: Viral cytopathicity against HIV -I (HTLV-IIIb) strain determined in MT-4 cells; format: functional, cell-based; details: Homo sapiens
MDCK [18] = assay: Anti viral activity against MDCK cytotoxicity by minimum cytotoxic concentration that causes a microscopically detectable alteration of normal cell morphology after 2 day of treatment.; format: functional; details: Canis lupus familiaris, 48 h
MDCK [19] = assay: Antiviral activity was determined against Influenza virus A(strain Ishikawa) in MDCK cells by measuring concentration required to reduce virus induced cytopathogenicity by 50%.; format: functional, cell-based; details: Canis lupus familiaris
Procedure, shortened: (§3)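 Tested in MDCK cells, with compound applied right after infection and left on. Cytopathic effect of influenza A (Ishikawa) or B (Singapore) was read at day 5 pi. IC50 is the concentration halving cytopathogenicity, in µg/mL.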

MDCK [20] = assay: Antiviral activity was determined against Influenza virus B(strain Singapore) MDCK cells by measuring concentration required to reduce virus induced cytopathogenicity by 50%.; format: functional, cell-based; details: Canis lupus familiaris; procedure, shortened: as §3
Homo sapiens [21] = organism: Homo sapiens; assay: Cytotoxical effect against PBL cell lines was determined by reduction of cellular viability. data represent mean value of at least two separate experiments.; format: functional; procedure, shortened: as §1
[22] = biological target: Human immunodeficiency virus type 1 protease (Human immunodeficiency virus 1, UniProt Q72874); assay: Inhibition of HIV -1 protease
Procedure, shortened: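 Purified HIV-1 protease with the peptide substrate Ala-Ser-Glu-Asn-Tyr-Pro-Ile-Val-Glu-amide. Cleavage quantified by reverse-phase HPLC. Compounds tested as ammonium salts. Values are means of at least two experiments.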

Homo sapiens [23] = organism: Homo sapiens; assay: Inhibition of p24 production in Peripheral blood lymphocytes; format: functional, organism-based
Procedure, shortened: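 Phytohemagglutinin-stimulated peripheral blood lymphocytes infected with HIV-1 WUJO. Read-out is virion-associated p24 production. Compounds tested as ammonium salts. Values are means of at least two experiments.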

Vero [24] = assay: Anti viral activity against Vero cellular cytotoxicity by minimum cytotoxic concentration that causes a microscopically detectable alteration of normal cell morphology after 2 day of treatment.; format: functional; details: Chlorocebus sabaeus, 48 h
Vero [25] = assay: Antiviral activity was determined against Junin virus in Vero cells by measuring concentration required to reduce virus induced cytopathogenicity by 50%.; format: functional, cell-based; details: Chlorocebus sabaeus
Vero [26] = assay: Antiviral activity was determined against Tacaribe virus in Vero cells by measuring concentration required to reduce virus induced cytopathogenicity by 50%.; format: functional, cell-based; details: Chlorocebus sabaeus
CCRF-CEM [27] = assay: Cytotoxical effect against CEM cell lines was determined by reduction of cellular viability; format: functional; details: Homo sapiens; procedure, shortened: as §1
HEL [28] = assay: Antiviral activity against HEL cells by measuring minimum cytotoxic concentration that causes a microscopically detectable alteration of normal cell morphology after 2 day of treatment.; format: functional; details: Homo sapiens, 48 h
HeLa [29] = assay: Antiviral activity against HeLa cells by measuring minimum cytotoxic concentration that causes a microscopically detectable alteration of normal cell morphology after 2 day of treatment.; format: functional; details: Homo sapiens, 48 h
MOLT-4 [30] = assay: Giant cell formation between HIV-1 (HTLV-IIIB) infected HUT-78 cells and uninfected MOLT-4(clone-8)cells; format: functional, cell-based; details: Homo sapiens; procedure, shortened: as §2
MOLT-4 [31] = assay: Giant cell formation between HIV-2 (LAV-2 rod) infected HUT-78 cells and uninfected MOLT-4(clone-8)cells; format: functional, cell-based; details: Homo sapiens; procedure, shortened: as §2
MT4 [32] = assay: Cytotoxical effect against MT-4 cell lines was determined by reduction of cellular viability; format: functional; details: Homo sapiens; procedure, shortened: as §1
MDCK [33] = assay: Antiviral activity against MDCK cells by measuring minimum cytotoxic concentration that causes a microscopically detectable alteration of normal cell morphology after 2 day of treatment.; format: functional; details: Canis lupus familiaris, 48 h
Vero [34] = assay: Antiviral activity against Vero cells by measuring minimum cytotoxic concentration that causes a microscopically detectable alteration of normal cell morphology after 2 day of treatment.; format: functional; details: Chlorocebus sabaeus, 48 h
Homo sapiens [35] = organism: Homo sapiens; assay: Cytotoxical effect against PBL cell lines was determined by reduction of cellular viability; format: functional; procedure, shortened: as §1

Chain of Human immunodeficiency virus type 1 integrase (Q7ZJM1 whole entry): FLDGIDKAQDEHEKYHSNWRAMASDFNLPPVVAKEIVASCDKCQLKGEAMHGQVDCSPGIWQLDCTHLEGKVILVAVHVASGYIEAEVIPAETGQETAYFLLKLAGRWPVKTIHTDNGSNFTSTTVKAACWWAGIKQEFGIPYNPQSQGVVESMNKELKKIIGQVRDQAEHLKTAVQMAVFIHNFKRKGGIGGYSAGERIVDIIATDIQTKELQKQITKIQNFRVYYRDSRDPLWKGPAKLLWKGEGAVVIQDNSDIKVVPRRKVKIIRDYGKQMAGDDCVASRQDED

SMILES: CCCCCC=C(c1cc(Cl)c(O)c(C(=O)NO)c1)c1cc(Cl)c(O)c(C(=O)NO)c1
- CC50 (CCRF-CEM [1]): 36.2 µM
- CC50 (HEL [2]): 20 µM
- IC50 (HEL [3]): > 5 µM
- IC50 (HEL [4]): 5 µM
- IC50 (HEL [5]): > 5 µM
- IC50 (HEL [6]): 5 µM
- IC50 (HEL [7]): > 5 µM
- IC50 (HEL [8]): 5 µM
- IC50 (HEL [9]): > 20 µM
- CC50 (HeLa [10]): 4 µM
- IC50 (HeLa [11]): > 4 µM
- IC50 [12]: 4 µM
- IC50 (MOLT-4 [13]): 8 µM
- IC50 (MOLT-4 [14]): 40 µM
- CC50 (MT4 [15]): > 40 µM
- IC50 (MT4 [16]): > 40 µM
- IC50 (MT4 [17]): 21.9 µM
- CC50 (MDCK [18]): 4 µM
- IC50 (MDCK [19]): > 4 µM
- IC50 (MDCK [20]): > 4 µM
- CC50 (Homo sapiens [21]): 148 µM
- IC50 [22]: 58 µM
- IC50 (Homo sapiens [23]): 112 µM
- CC50 (Vero [24]): 5 µM
- IC50 (Vero [25]): > 2 µM
- IC50 (Vero [26]): > 2 µM

SMILES: O=C(O)c1cc(C(=CCC23CC4CC(CC(C4)C2)C3)c2cc(Cl)c(O)c(C(=O)O)c2)cc(Cl)c1O
- CC50 (CCRF-CEM [27]): 105 µM
- IC50 (HEL [3]): > 20 µg/mL
- IC50 (HEL [4]): > 5 µg/mL
- IC50 (HEL [5]): > 5 µg/mL
- IC50 (HEL [6]): > 5 µg/mL
- IC50 (HEL [7]): 11 µg/mL
- IC50 (HEL [8]): > 5 µg/mL
- IC50 (HEL [9]): > 5 µg/mL
- MCC (HEL [28]): 50 µg/mL
- IC50 (HeLa [11]): 4 µg/mL
- IC50 [12]: 7 µM
- MCC (HeLa [29]): 20 µg/mL
- IC50 (MOLT-4 [30]): > 40 µM
- IC50 (MOLT-4 [31]): > 40 µM
- CC50 (MT4 [32]): > 40 µM
- IC50 (MT4 [17]): > 40 µM
- MCC (MDCK [33]): 4 µg/mL
- IC50 (MDCK [19]): > 4 µg/mL
- IC50 (MDCK [20]): > 4 µg/mL
- IC50 [22]: 0.37 µM
- IC50 (Homo sapiens [23]): 148 µM
- MCC (Vero [34]): 50 µg/mL
- IC50 (Vero [25]): > 20 µg/mL
- IC50 (Vero [26]): > 20 µg/mL
- CC50 (Homo sapiens [35]): 185 µM

SMILES: CC(CCC=C(c1cc(Cl)c(O)c(C(=O)O)c1)c1cc(Cl)c(O)c(C(=O)O)c1)[C@H]1CC[C@H]2[C@@H]3CC[C@@H]4CCCC[C@]4(C)[C@H]3CC[C@]12C (some centres not stated)
- CC50 (CCRF-CEM [27]): 69.5 µM
- IC50 (HEL [3]): > 20 µg/mL
- IC50 (HEL [4]): > 20 µg/mL
- IC50 (HEL [5]): > 20 µg/mL
- IC50 (HEL [6]): > 20 µg/mL
- IC50 (HEL [7]): > 20 µg/mL
- IC50 (HEL [8]): 13 µg/mL
- IC50 (HEL [9]): > 20 µg/mL
- MCC (HEL [28]): 50 µg/mL
- IC50 (HeLa [11]): 4 µg/mL
- IC50 [12]: 2.2 µM
- MCC (HeLa [29]): 100 µg/mL
- IC50 (MOLT-4 [30]): 24 µM
- IC50 (MOLT-4 [31]): 40 µM
- CC50 (MT4 [32]): 31.4 µM
- IC50 (MT4 [16]): > 31.3 µM
- IC50 (MT4 [17]): 27.2 µM
- MCC (MDCK [33]): 20 µg/mL
- IC50 (MDCK [19]): > 12 µg/mL
- IC50 (MDCK [20]): > 20 µg/mL
- IC50 [22]: 1.5 µM
- IC50 (Homo sapiens [23]): 39 µM
- MCC (Vero [34]): 20 µg/mL
- IC50 (Vero [25]): > 5 µg/mL
- IC50 (Vero [26]): > 5 µg/mL
- CC50 (Homo sapiens [35]): 135 µM
